Experimental data taken from ChEMBL document CHEMBL1140550, “New 'chemical probes' to examine the role of the hFPRL1 (or ALXR) receptor in inflammation” (Bioorg Med Chem Lett, 2007).
pEC50, pIC50: −log10 of the molar value. Active and inactive are the calls of the source. No cut-off for these calls is given here.

How the values were obtained:
[1] = molecular target: T1, N-formyl peptide receptor 2 (Homo sapiens, UniProt P25090); assay: Agonist activity at human recombinant FPRL1 expressed in CHO cells assessed as calcium flux by aequorin based bioluminescence assay; format: functional, cell-based
T1 sequence (P25090 whole entry): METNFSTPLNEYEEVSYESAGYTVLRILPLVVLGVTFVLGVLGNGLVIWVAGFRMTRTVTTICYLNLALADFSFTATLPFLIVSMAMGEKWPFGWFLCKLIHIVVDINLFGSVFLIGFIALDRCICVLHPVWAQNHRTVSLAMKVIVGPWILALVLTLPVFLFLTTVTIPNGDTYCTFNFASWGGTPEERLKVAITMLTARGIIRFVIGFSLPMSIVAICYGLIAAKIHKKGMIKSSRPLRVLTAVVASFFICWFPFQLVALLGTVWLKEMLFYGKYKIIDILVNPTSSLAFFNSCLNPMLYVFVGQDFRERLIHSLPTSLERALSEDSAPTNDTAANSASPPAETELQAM
How it was run: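 EC50 from Ca2+ flux in recombinant CHO cells co-expressing human FPRL1, Gα15 protein and aequorin. Values without standard deviation are the mean of two data points.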

[2] = molecular target: T2, fMet-Leu-Phe receptor (Homo sapiens, UniProt P21462); assay: Agonist activity at human recombinant FPR expressed in CHO cells assessed as calcium flux by aequorin based bioluminescence assay; format: functional, cell-based
T2 sequence (P21462 whole entry): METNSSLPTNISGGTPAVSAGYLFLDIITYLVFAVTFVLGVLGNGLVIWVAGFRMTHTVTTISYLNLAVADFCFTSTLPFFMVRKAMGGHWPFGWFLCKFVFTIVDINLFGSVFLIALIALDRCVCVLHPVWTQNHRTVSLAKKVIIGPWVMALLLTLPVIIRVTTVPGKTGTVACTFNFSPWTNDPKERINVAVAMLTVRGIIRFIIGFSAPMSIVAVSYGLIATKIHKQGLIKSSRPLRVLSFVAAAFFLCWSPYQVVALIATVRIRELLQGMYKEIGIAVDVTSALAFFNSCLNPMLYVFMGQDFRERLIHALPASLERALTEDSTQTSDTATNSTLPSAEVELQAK
How it was run: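 CHO cells stably transfected with human FPR, aequorin and Gα15 protein; EC50 derived from Ca2+ flux read by aequorin luminescence.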

[3] = Inhibition of fMLP-induced human PMN migration after 45 mins; format: functional; settings: 0.75 h
How it was run: (§1)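 Human polymorphonuclear neutrophils from at least three donors, exposed to compound (final DMSO 0.1%). Migration toward a gradient of IL-8 or fMLP chemo-attractant (10 nM each) followed by fluorescence. Mean IC50 reported.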

[4] = Inhibition of IL8-induced human PMN migration after 45 mins; format: functional; settings: 0.75 h; how it was run: as §1
[5] = test system: Blood; assay: Stimulation of IL6 secretion in human whole blood after 18 hrs; format: functional, tissue-based
How it was run: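 Heparinized human whole blood, 50% final, preincubated with compound for 1 h at 37 °C, 5% CO2, then stimulated with IL-1β (300 pM final) for 18 h. Final DMSO 0.1%. IL-6 in supernatant/plasma measured by electrochemiluminescence immunoassay.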

Q: What does the source list for `CCc1nc2ccccc2n1[C@@H]1CCN(C(=O)c2nc3ccc(OC)cc3[nH]2)C1`?
A: pEC50 [1]: 5.73; pEC50 [2]: < 5.00

Q: With `CC(C)c1c(NC(=O)Nc2ccc(Cl)cc2)c(=O)n(-c2ccccc2)n1C` as the compound, how does the pIC50 [3] read?
A: The pIC50 was 6.19.

Q: And the pIC50 [4]?
A: Its pIC50 is 6.62.

Q: What about the Activity [5] of the same compound?
A: Its Activity is “Active”.

Q: With `CC(C)c1c(NC(=O)Nc2ccccc2Cl)c(=O)n(-c2ccccc2)n1C` as the compound, how does the pEC50 [1] read?
A: The pEC50 was less than 5.00.
